SIRT5 block: blocks human SIRT5 desuccinylation of peptide; Q9NXA8; Purified SirT5, succinyl-peptide AMC, trypsin-coupled fluorescence; inhibition, % at 15 µM; hit rate 1.1% among 330,000; AID 652115; in the data active means inhibition above about 15%
S100A4 inh HTS: inhibitors of human S100A4 binding to myosin IIA peptide | hit rate 0.14% among 360,000 | inhibition, % at 10.7 µM | P26447 | S100A4/TAMRA-MyoIIA peptide fluorescence polarization;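 active means mean inhibition of at least 70% across replicates, with every replicate also reaching that level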
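Test system – S100A4 monomer (human) · Compound – single-point compound testing · Schedule – 5 min incubation before reading · Probe or stimulus – TAMRA-labelled myosin IIA heavy-chain peptide probe, 5 nM · Benchmarks – neutral control DMSO, positive control TFP · Medium – Calcium-containing HEPES buffer, pH 7.2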
ERp5 inh: inhibitors of human ERp5; Q15084; ERp5 insulin aggregation, absorbance 650 nm, 90 min; inhibition, % at 9.99 µM; hit rate 0.05% among 350,000; AID 651711;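 active means mean replicate inhibition above about 25%, with every replicate also reaching it, limit read from the data, passing the limit was not always enough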
Target sequence (Q15084 whole entry, looked up): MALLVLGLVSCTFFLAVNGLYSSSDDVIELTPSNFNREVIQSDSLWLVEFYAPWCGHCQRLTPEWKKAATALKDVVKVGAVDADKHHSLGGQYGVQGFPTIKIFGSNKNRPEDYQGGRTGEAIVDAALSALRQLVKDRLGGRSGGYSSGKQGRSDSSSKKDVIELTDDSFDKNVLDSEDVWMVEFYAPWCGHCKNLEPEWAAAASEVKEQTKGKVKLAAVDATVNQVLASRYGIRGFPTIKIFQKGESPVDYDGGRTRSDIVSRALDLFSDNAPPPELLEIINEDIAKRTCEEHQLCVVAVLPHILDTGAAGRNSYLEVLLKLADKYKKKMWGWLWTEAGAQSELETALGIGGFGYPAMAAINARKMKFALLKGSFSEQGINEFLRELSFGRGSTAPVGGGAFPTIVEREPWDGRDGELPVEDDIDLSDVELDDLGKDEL
PDI turbidity: PDI (human) enzyme inhibition; P07237; PDI insulin aggregation turbidity, A650, 90 min; inhibition, % at 10 µM; hit rate 0.052% among 350,000; AID 588391;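 active means mean inhibition across replicates of 30% or more, whatever share of single replicates reach that level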
GSIS activator: primary screen for activators of insulin secretion dependent on glucose, INS-1E cells, GLuc reporter luminescence; activation, % at 16.6 µM; INS-1E GLuc reporter insulin secretion, 2-3 h; hit rate 0.61% among 370,000;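 active means lowest replicate activation of at least 40%, so every replicate reaches that level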;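 further: 0% = median of neutral control wells and 100% = median of IBMX positive control wells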
Active calls of the source: *; . = no result shown. In the library only some 1.5% were active in any assay of this set; here they are far more common.

SMILES	SIRT5 block	S100A4 inh HTS	ERp5 inh	PDI turbidity	GSIS activator
CC=Cc1ccc2n(c1=O)C[C@H]1[C@H](CO)[C@@H](C(=O)NCC3CC3)[C@@H]2N1Cc1ccccc1 (mixture of isomers)	-4	3	-2	.	-10
CN1CCCC1CCNC1C2CC3CC(C2)CC1C3 (stereo not drawn)	.	.	.	8	46*
O=C(NC1CCCCC1)N[C@H]1CC[C@@H](CCNS(=O)(=O)c2ccc(Cl)cc2)O[C@@H]1CO	3	4	5	.	21
C[C@H](CO)N1C[C@H](C)[C@H](CN(C)Cc2ccccc2)Oc2cc(C#C[C@@H](C)O)ccc2S1(=O)=O	1	1	0	.	28
CC(C)NC(=O)Nc1ccc2c(c1)C(=O)N([C@@H](C)CO)C[C@H](C)[C@H](CN(C)Cc1ccc(-c3ccccc3)cc1)O2	0	-9	1	.	2
CCn1ncc2c1C(=O)NC1c3ccccc3C(=O)N21 (stereo not drawn)	.	.	.	2	51*
Cc1ccc(S(=O)(=O)N(C)C[C@@H]2Oc3ccc(NS(=O)(=O)c4cn(C)cn4)cc3CC(=O)N([C@H](C)CO)C[C@H]2C)cc1	.	.	.	.	27
Cc1ccc(S(=O)(=O)N(C)C[C@@H]2Oc3c(NC(=O)Nc4ccc5c(c4)OCO5)cccc3C(=O)N([C@H](C)CO)C[C@@H]2C)cc1	15*	4	6	.	4
CO[C@@H]1CN(C)C(=O)c2cc(NC(=O)CC(F)(F)F)ccc2OC[C@H](C)N(S(=O)(=O)c2cn(C)cn2)C[C@@H]1C	16*	27	2	.	3
O=C(O)c1ccc(CSc2nc3ccc(NC(=O)c4ccccc4C(=O)O)cc3s2)cc1	17*	1	0	-2	-1
Cc1ccc(S(=O)(=O)N2C[C@@H](C)[C@]3(C2)[C@H](O)[C@H](OC(=O)NCc2ccco2)C[C@H]2C(=O)N(c4ccccc4)C(=O)[C@H]23)cc1	22*	21	0	12	-4
C[C@H](CO)N1C[C@H](C)[C@H](CN(C)C(=O)NC2CCCCC2)Oc2cc(/C=C/c3ccccc3)ccc2S1(=O)=O	25*	-3	0	.	12
COc1ccccc1NC(=O)COC(=O)c1[nH]c(=O)[nH]c(=O)c1N	17*	6	2	1	2
C[C@H](CO)N1C[C@H](C)[C@H](CN(C)S(=O)(=O)c2cn(C)cn2)Oc2ccc(NC(=O)C3CC3)cc2CC1=O	-1	8	-8	.	15
CCOC(=O)C1(C)CCCN(C(=O)c2cccc(C#N)c2)C1 (stereo not drawn)	15*	-2	0	-5	9
CCCNC(=O)[C@@H]1[C@@H](CO)[C@@H]2Cn3c(cccc3=O)[C@H]1N2C(=O)NCCC	2	8	1	.	1
O=C(CN1C(=O)C2C3CC(C(Br)C3Br)C2C1=O)Nc1ccc(C(=O)O)cc1 (stereo not drawn)	23*	11	1	3	3
COc1ccc(S(=O)(=O)N2CCOCC2)cc1NC(=O)c1cccc2c(=O)c(C)c(-c3ccccc3)oc12	27*	17	8	-1	19
CCSc1nnc(NC(=O)c2cccc3ccccc23)s1	-2	1	-9	-13	15
CC(=O)Nc1ccc(NC(=O)COc2ccc(Br)cc2C)cc1	15*	-6	16	3	-5
COc1ccc(C(C)(O)c2nc(-c3cccs3)cs2)cc1 (stereo not drawn)	-1	182*	7	4	-13
O=C1COc2cc(ccc2[N+](=O)[O-])Oc2ccc(cc2Cl)C(=O)CCCCO1	18*	1	4	2	7
CNC[C@H]1OCCCC[C@@H](C)Oc2ccc(NS(C)(=O)=O)cc2C(=O)N([C@H](C)CO)C[C@@H]1C	.	.	.	.	17
COc1ccccc1CC(=O)NNS(=O)(=O)c1ccc([N+](=O)[O-])cc1	25*	1	-6	3	22
CCS(=O)(=O)N1CC2(CN(C(=O)CN3CCOCC3)[C@@H](CO)c3c2c2ccc(OC)cc2n3C)C1	-3	3	-1	.	23
SMILES	SIRT5 block	S100A4 inh HTS	ERp5 inh	PDI turbidity	GSIS activator
COc1ccc(CN2C(=O)C(CC(=O)NCCc3ccccn3)CC(C(=O)N3CCOCC3)=C2C)cc1 (stereo not drawn)	21*	0	4	.	7
CNC[C@H]1OCCCC[C@H](C)Oc2ccc(NC(=O)Nc3ccc(F)cc3)cc2C(=O)N([C@H](C)CO)C[C@@H]1C	-2	-10	5	.	11
N#Cc1ccc(C(=O)N(Cc2ccco2)c2c(N)n(Cc3ccccc3)c(=O)[nH]c2=O)cc1	-7	-14	-7	33*	-5
O=C(N[C@H]1CC[C@H](CC(=O)N2CCCCC2)O[C@H]1CO)c1cccc(F)c1	1	31	2	.	20
Cc1cccc(C)c1NC(=O)C1=C(O)c2sccc2N(C)S1(=O)=O	21*	19	-2	-1	4
CC=Cc1ccc2n(c1=O)C[C@@H]1[C@@H](CO)[C@H](C(=O)NCc3ccccc3)N(C)[C@H]21 (mixture of isomers)	7	-3	-4	.	2
C=CCn1c(=NC(=O)c2sc3ccccc3c2Cl)sc2cc(S(N)(=O)=O)ccc21	.	.	.	-6	.

Screening results deposited in PubChem by Broad Institute.
